# Test results taken from PMC5061631 (Cell metabolism, 2016).
# Key:
# [1] = tested on: site IQ; conditions: ref Orr et al., 2013; cited from earlier work
# [2] = tested on: site IQ of mitochondrial respiratory complex I; format: biochemical, rat; conditions: for IC50: read-out: IC50 against superoxide-H2O2 production from site IQ, isolated rat skeletal muscle mitochondria
# Summary of the method: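 Freshly isolated rat skeletal muscle mitochondria, in the high-throughput screen run in 1,536-well format with library compounds at 10 µM. H2O2 was detected by Amplex UltraRed, which horseradish peroxidase oxidises to fluorescent resorufin. Data were normalised to the plate median signal, and rotenone was included on every plate as the positive site IQ inhibitor.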
# [3] = tested on: intestinal stem cells; assay: In vivo stem cell proliferation assays in Drosophila intestine; set-up: species or system Drosophila melanogaster; conditions: dietary, 800 nM; 50 µM tunicamycin
# Summary of the method: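 Tunicamycin model: w;esgGal4,UAS-GFP virgins were crossed to Oregon Red males. Six-day-old offspring were starved 4 hr, fed 24 hr on 5% sucrose with 0.8% DMSO plus test compound, starved 1 hr, then given the same food with 50 µM tunicamycin for 24 hr. Adult female intestines were fixed and immunostained for phospho-histone H3, and positive cells were counted manually.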
# [4] = tested on: H9c2 rat cardiomyoblasts; assay: ER stress protection assay: caspase 3/7 activation by tunicamycin; format: cell-based; conditions: H9c2 cells, 0.5 µg/ml tunicamycin, 24 hr
# Summary of the method: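 H9c2 cardiomyoblasts were seeded at 8,000 cells/well and grown 24 hr in DMEM with 10% FBS. Test compound or 1% DMSO vehicle was added, then 0.5 µg/ml tunicamycin 15 min later. After a further 24 hr, caspase 3/7 activity was read by luminescence. Background from cells without tunicamycin was subtracted, and values were normalised to vehicle-treated tunicamycin-exposed cells.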
# [5] = tested on: perfused mouse heart; assay: Langendorff-perfused heart model of ischemia-reperfusion injury; conditions: 1.6 µM for 5 min at reperfusion
# Summary of the method: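 Mouse hearts were excised under tribromoethanol anaesthesia and perfused retrogradely at 4 ml/min in modified Krebs-Henseleit buffer with glucose, palmitate/BSA, lactate and pyruvate. After 20 min equilibration, hearts had 25 min global no-flow ischaemia and 60 min reperfusion. Test compound (1.6 µM) or 0.05% DMSO was infused for 5 min at reperfusion onset. Rate × developed pressure was normalised to pre-ischaemic baseline, infarct area was measured by TTC in 4–6 slices, and n = 6 per group.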
Structure (SMILES),concentrations with off-target effects [1],inhibition of the fluorescent signal (positive inhibitor of site IQ) ([2]; plate control in screen),IC50 [2],suppression of tunicamycin-induced increase in mitotic marker phospho-histone H3 [3],caspase 3/7 activation by tunicamycin [4],post-ischemic recovery of cardiac function (rate × pressure product) ([5]; 25 min ischemia),infarct size ([5]; TTC staining)
"O=[N+]([O-])c1ccc(Oc2ccc(S(=O)(=O)NC3CCCCC3)cc2)cc1 [CN-POBS, N-cyclohexyl-4-(4-nitrophenoxy) benzenesulfonamide]",> 10 µM,,,,,,
"C=C(C)[C@H]1Cc2c(ccc3c2O[C@@H]2COc4cc(OC)c(OC)cc4[C@@H]2C3=O)O1 [Rotenone, reference compound]",,> 85%,,,,,
CC(=O)Nc1cccc(NC(=O)C(=O)NCCc2sc(-c3ccc(C)cc3)nc2C)c1 [S1QEL1.1],,,70 nM,up to 45%,strongly attenuated caspase activation,significantly improved,small but significant decrease
CCCCC1CCC(C(=O)NCCS(=O)(=O)N2CCN(c3cccc(Cl)c3)CC2)CC1 (stereo not shown) [S1QEL2.2],,,1500 nM,up to 45%,also did so at higher concentrations,,
